Shown are actives, neighbours in structure and some others; about 2.5% of the full set was active somewhere.
SMARCA2 act – SMARCA2 function activation, primary screen | AID 652017 | MG213 cells, MMTV-luciferase reporter, dexamethasone, overnight | 1% of 370,000 active | activation, % at 9.1 µM; in the data active = activation above about 7.8%;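 note: 0% = vehicle wells and 100% = reference activator wells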
Vif imaging – inhibitors of HIV Vif; HEK293T cells, Vif self-association by quenched fluorescence, imaging, 24 h; inhibition, % at 7.49 µM; 0.35% of 340,000 active; AID 602346; in the data active = inhibition above about 50%, passing the limit was not always enough; inconclusive = no clear call, values can overlap the other calls; inactive = below about 31%
H9c2 TAG inh – inhibitors of triacylglycerol accumulation | H9c2 cells, Nile Red lipid (TAG) fluorescence; cells loaded with 200 µM oleic acid | 0.66% of 230,000 active | inhibition, % at 12.5 µM;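 active = pattern-corrected inhibition of lipid staining of at least 50% with the nuclear-stain viability signal not falling by more than 50%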;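 note: 0% = DMSO wells and 100% = triacsin C control wells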
SR-BI DiI inh – mouse SR-BI HDL lipid transfer inhibition; 0.96% of 320,000 active; ldlA[mSR-BI] CHO cells, DiI-HDL uptake fluorescence, 3 h; inhibition, % at 12.5 µM; Q61009;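 active = mean replicate inhibition of at least 70% and a set share of replicates each scoring 70 or more; inconclusive = meets just one of the two criteria; inactive = fails both criteria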;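 note: 0% = median of neutral control wells and 100% = median of positive control wells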
Target sequence (Q61009 whole entry, looked up): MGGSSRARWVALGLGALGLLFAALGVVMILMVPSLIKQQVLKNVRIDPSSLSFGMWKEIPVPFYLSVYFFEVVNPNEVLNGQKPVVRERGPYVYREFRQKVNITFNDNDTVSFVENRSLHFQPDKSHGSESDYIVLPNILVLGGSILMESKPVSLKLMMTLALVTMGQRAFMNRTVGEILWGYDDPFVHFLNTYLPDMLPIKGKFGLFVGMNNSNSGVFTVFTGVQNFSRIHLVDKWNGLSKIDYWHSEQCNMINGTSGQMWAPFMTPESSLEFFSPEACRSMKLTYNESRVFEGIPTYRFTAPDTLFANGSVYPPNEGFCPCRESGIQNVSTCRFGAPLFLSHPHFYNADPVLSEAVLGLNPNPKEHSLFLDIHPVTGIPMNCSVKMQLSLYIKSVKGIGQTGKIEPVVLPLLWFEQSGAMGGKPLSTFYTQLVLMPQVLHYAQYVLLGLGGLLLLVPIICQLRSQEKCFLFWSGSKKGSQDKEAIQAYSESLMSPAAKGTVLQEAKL
SR-BI uptake up – enhances SR-BI lipid uptake from DiI-HDL; 0.096% of 320,000 active; CHO ldlA[mSR-BI] cells, DiI-HDL uptake fluorescence, 3 h; 100 = double the neutral-control signal; activation, % at 12.5 µM;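 active = mean replicate activation of at least 60% and every replicate at or above 60%; inconclusive = mean or all-replicate condition met, but not both; inactive = mean below 60% and not all replicates reaching 60%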;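 note: 0% = median plate neutral-control signal and 100% = twice that signal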
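Material: SR-BI-overexpressing, LDLR-lacking CHO cells; schedule: compound exposure 3 h, 37 °C; reagent: DiI-labelled HDL at 10 µg/mL final; technique: bottom-read fluorescence, 550/595 nm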
An asterisk follows results filed as active; ? = inconclusive; nt = no result given.

SMILES	SMARCA2 act	Vif imaging	H9c2 TAG inh	SR-BI DiI inh	SR-BI uptake up
O=C(CCc1c[nH]c2ccccc12)Nc1ccc(Oc2cccnc2)cc1	-1	nt	nt	nt	nt
C/C(=N\Nc1ccc(Cl)c(C(=O)O)c1)c1cc2ccccc2o1	-4	4	25	-10	10
O=C(Nc1ccsc1C(=O)O)c1cccc(C(F)(F)F)c1	3	2	nt	-26	26
COc1ccc(CNC(=O)Nc2cccs2)cc1OC	1	56*	nt	-14	14
COC(=O)c1[nH]c2cc(OC)c(OC)cc2c1/C=N/Nc1ccccc1	-1	-11	nt	121*	-121
COc1cc(C(=O)Nc2sc3c(c2C#N)CCN(C(C)=O)C3)cc(OC)c1OC	-3	2	9	78*	-78
CCOCC(=O)Nc1ccc(S(=O)(=O)Nc2nccs2)cc1	-2	4	-2	-8	8
O=C(Nc1ccc(N2CCOCC2)c(S(=O)(=O)Nc2ccccc2Cl)c1)c1ccc(F)cc1	-2	1	-4	40	-40
CC(c1cc(F)ccc1O)c1c[nH]c2ccccc12 (stereo unspecified)	-2	nt	nt	nt	nt
COc1ccc(NC(=O)C(Cl)=C(Cl)Cl)cn1	0	9	2	-13	13
COc1c(/C=N/NC(=O)c2ccncc2)c(CCN(C)C(C)=O)cc2c1OCO2	-3	6	10	-145	145*
COc1ccc(-c2cc(C(=O)N3CCCC3)no2)cc1OC	5	11	nt	nt	nt
NC(=O)[C@@H]1CCCN1C(=O)[C@H]1O[C@@H](n2ccc(N)nc2=O)[C@H](O)[C@@H]1O	-3	nt	nt	nt	nt
O=C1Nc2ccccc2/C1=C/c1cccnc1	2	-9	10	-21	21
Cc1cc(NC(=O)c2ccc3nc(-c4ccccc4)c(-c4ccccc4)nc3c2)no1	-2	8	nt	80*	-80
Cc1onc(-c2c(F)cccc2Cl)c1C(=O)NC1CCCCCC1	2	-6	nt	10	-10
CCCCNC(=O)c1cc2c(-c3ccc(Cl)cc3)nn(C)c2s1	-3	-6	46	69	-69
COc1cc(C(=O)NCC(=O)NCCN2C(=O)S/C(=C\c3ccccc3Cl)C2=O)cc(OC)c1OC	2	-2	-7	41	-41
Cc1c(COC(=O)NC(C)C)c(COC(=O)NC(C)C)c2n1CS(=O)(=O)C2	-4	nt	nt	nt	nt
Cc1ccc(NC(=S)c2nc3ccccc3[nH]2)cc1	6	-8	29	77*	-77
COc1cc(OC)c(C2=NOC(C(=O)N3CCCc4ccccc43)C2)cc1Cl (stereo unspecified)	4	-5	nt	81*	-81
O=C(Nc1ccc(-c2nc3ncccc3o2)cc1)c1ccc(Br)o1	-5	nt	69*	nt	nt
CCOC(=O)c1[nH]c(C)c(C(=O)N2CCc3ccccc32)c1C	-2	-3	56*	30	-30
COc1ccccc1NC(=O)Nc1nc(CC(=O)Nc2cc(F)ccc2F)cs1	-2	2	2	97*	-97
COc1ccc(C2CC(=O)C(c3ccc(C(N)=O)cc3)=CN2Cc2ccccc2)cc1 (stereo unspecified)	-5	nt	nt	nt	nt
SMILES	SMARCA2 act	Vif imaging	H9c2 TAG inh	SR-BI DiI inh	SR-BI uptake up
COc1cccc(NC(=O)N2CCN(c3cccc(C)c3C)CC2)c1	-4	-6	18	71*	-71
O=C(Nc1ccc(S(=O)(=O)N2CCCCC2)cc1)C1CC(=O)N(c2ccc(Cl)cc2)C1 (stereo unspecified)	-2	-8	nt	41	-41
CCN1C(=O)/C(=C/C=C2\C=CN(CC)c3ccccc32)SC1=S	-1	-5	nt	140*	-140
CC(C)(C)c1ccc(C(=O)NCC(=O)NNC(=O)c2ccccc2O)cc1	-2	2	6	90*	-90
COc1ccc(NC(=O)c2cc(C3CC3)nc3c2cnn3C(C)C)cc1OC	-2	-2	12	74*	-74
CC(=O)c1sc2nc(-c3cccs3)cc(C(F)(F)F)c2c1N	-3	-57	nt	72*	-72
Cc1nc2ccc(C(=O)Nc3cccc([N+](=O)[O-])c3)cc2s1	0	-22	4	74*	-74
COC(=O)[C@]12C[C@H](CC(=O)N3CCN(C(=O)c4ccco4)CC3)C(=O)N(Cc3ccc4c(c3)OCO4)C1=C[C@H](COCc1ccccc1)O[C@@H]2C	2	nt	nt	nt	nt
COc1ccc(CNC(=S)Nc2cccc(Cl)c2)cc1	-6	53*	-1	nt	nt
O=C(Nc1cccc([N+](=O)[O-])c1)NC1CCCCN(Cc2cccc(Cl)c2)C1=O (stereo unspecified)	-6	nt	nt	nt	nt
CCCCN(C(=O)c1cccc(S(=O)(=O)N2CCCC2)c1)c1c(N)n(CCC)c(=O)[nH]c1=O	4	nt	-13	-70	70*
Cc1ccc(-c2c(C(=O)N/N=C/c3c[nH]c4ccccc34)nnn2-c2nonc2N)cc1	-5	-2	nt	85*	-85
CCCCCCCCCCCCNC[C@@H]1CSCCS(=O)(=O)N1	-4	nt	nt	nt	nt
Cn1c(=O)c(=O)n(C)c2cc(S(=O)(=O)N3CCN(c4ccccc4Cl)CC3)ccc21	2	nt	nt	nt	nt
CCCC1CCC(c2ccc(C(N)=O)cc2)CC1 (stereo unspecified)	2	-8	nt	-37	37
Cc1[nH]c2ccccc2c1/C=N/NC(=O)Nc1ccccc1	1	-9	10	39	-39
Oc1ccc2ccccc2c1/C=N/Nc1nnc(-c2ncc[nH]2)c2ccccc12	-2	87*	-15	136*	-136
Cc1cc(C)cc(Cn2cc(CN3CC(N4CCCC4)CS3(=O)=O)nn2)c1 (stereo unspecified)	-4	nt	nt	nt	nt
COc1ccc(C(=O)Nc2ccccc2N2CCOCC2)cc1Br	-1	-9	-3	80*	-80
CC1CC(C)CN(C(=O)c2ccc3c(c2NCCO)C(=O)c2ccccc2C3=O)C1 (stereo unspecified)	0	-6	127*	25	-25
O=C(N/N=C/c1cc(Cl)cc([N+](=O)[O-])c1O)c1ccc2c(c1)OCO2	-1	-3	nt	124*	-124
CCCCNc1c(-c2cccc(-c3ccc(OC)cc3)c2)nc2cc(C)ccn12	3	-12	4	73*	-73
COc1cccc(/C=N/NC(=O)N/N=C/c2cccc(OC)c2O)c1O	0	-2	nt	83*	-83
